Published values gathered from unrelated publications.
Compare with care: the assays were run in different laboratories.
CTSB: Cathepsin B (CTSB, Homo sapiens, UniProt P07858)
STAT3: Signal transducer and activator of transcription 3 (STAT3, Homo sapiens, UniProt P40763)

Compound	target	observed	mode	method	setting	measurement	value
CCC(C(=O)Nc1cc(NC2CCNC2)ccc1C)n1cc(Br)cc2nc(SCc3ccc(F)cc3)nc1-2 (stereo not shown)	CTSB	enzyme activity	inhibitor	–	–	IC50	> 100000 nM
CC(=O)N[C@H]1Cc2ccc(cc2)OC/C=C/C[C@@H](C(=O)N[C@@H](CCCNC(=N)N)C(=O)c2nc3ccccc3s2)NC(=O)[C@H](CC(C)C)NC1=O	Suppressor of tumorigenicity 14 protein (ST14, Homo sapiens, UniProt Q9Y5Y6)	enzyme activity	inhibitor	fluorescence	with preincubation	IC50	4.6 nM
CC(C)C[C@H](NC(=O)[C@H]1O[C@@H]1C(=O)O)C(=O)NCCCCN=C(N)N	CTSB	enzyme activity	inhibitor	–	–	IC50	11.8 nM
NC(=O)CC[C@H](NC(=O)[C@@H]1CC[C@@H]2CCN(C(=O)CCCCCC#Cc3cccc4c3CN(C3CCC(=O)NC3=O)C4=O)C[C@H](NC(=O)c3cc4cc(C(F)(F)P(=O)(O)O)ccc4[nH]3)C(=O)N21)C(=O)NC(c1ccccc1)c1ccccc1 (stereo partly shown)	STAT3	protein level	degrader	luciferase	–	DC50	360 to 380 nM
COC(=O)c1cc(N(C)C(=O)c2ccn3ncc(-c4ccc(C(=O)O)cc4)c3c2)ccc1Cl	Serine/threonine-protein kinase pim-1 (PIM1, Homo sapiens, UniProt P11309)	enzyme activity	inhibitor	–	–	IC50	93.7 nM
NC(=O)CC[C@H](NC(=O)[C@@H]1CC[C@@H]2CCN(C(=O)CCCCCC#Cc3cccc4c3CN(C3CCC(=O)NC3=O)C4=O)C[C@H](NC(=O)c3cc4cc(C(=O)P(=O)(O)O)ccc4[nH]3)C(=O)N21)C(=O)NC(c1ccccc1)c1ccccc1 (stereo partly shown)	STAT3	protein level	degrader	luciferase	–	DC50	360 to 380 nM
Cn1nccc1[C@]1(CNC(=O)c2ccc(F)c(F)c2-c2ccc(C(F)(F)F)cc2)NC(=O)NC1=O	CTSB	enzyme activity	inhibitor	–	–	IC50	> 100000 nM
CC[C@H](C)[C@H](NC(=O)[C@H](CO)NC(=O)CNC(=O)[C@@H](NC(=O)[C@@H](NC(=O)[C@@H](NC(=O)CN)[C@@H](C)O)C(C)C)[C@@H](C)O)C(=O)N[C@@H](CC(C)C)C(=O)N[C@H](C(=O)N1CCC[C@H]1C(=O)N[C@H](C(=O)N[C@@H](CC(=O)O)C(=O)N[C@@H](Cc1ccc(O)cc1)C(=O)NCC(=O)N[C@H]1CSSC[C@@H](C(=O)N[C@@H](CO)C(=O)N[C@H](C(=O)N[C@@H](C)C(=O)N[C@@H](CCSC)C(=O)N[C@@H](Cc2ccc(O)cc2)C(=O)NCC(=O)NCC(=O)N[C@H](C(=O)N[C@H](C(=O)N[C@@H](CC(=O)O)C(=O)N2CCC[C@H]2C(=O)N[C@H](C(=O)N[C@@H](CCCNC(=N)N)C(=O)N[C@@H](Cc2ccccc2)C(=O)N2CCC[C@H]2C(=O)N[C@@H](CC(N)=O)C(=O)N[C@@H](C)C(=O)N[C@@H](Cc2c[nH]c3ccccc23)C(=O)N[C@@H](CCCNC(=N)N)C(=O)N[C@@H](CCC(=O)O)C(=O)N[C@@H](CC(C)C)C(=O)O)[C@@H](C)CC)[C@@H](C)CC)C(C)C)C(C)C)NC(=O)[C@H](CC(C)C)NC(=O)[C@H](Cc2ccccc2)NC(=O)[C@@H]2CCCN2C(=O)[C@H](CC(N)=O)NC(=O)[C@H](Cc2ccccc2)NC1=O)[C@@H](C)CC)[C@@H](C)O	CTSB	enzyme activity	inhibitor	–	–	IC50	> 200000 nM
CCC(C(=O)Nc1cc(NC2CNC2)ccc1C)n1cccc2nc(SCc3ccc(F)cc3)nc1-2 (stereo not shown)	CTSB	enzyme activity	inhibitor	–	–	IC50	> 100000 nM
CNC(=O)c1ccc(-c2cnn3ccc(C(=O)N(C)c4ccc(Cl)c(C(=O)O)c4)cc23)cc1	ALK tyrosine kinase receptor (ALK, Homo sapiens, UniProt Q9UM73)	enzyme activity	inhibitor	–	–	IC50	> 30000 nM
